Unmarked numbers belong to inactive results. Calls of active or inactive are those of the source.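 How the source made its calls: active means maximum inhibition above 30% at any tested concentration, with a dose response curve fitted; inactive means no inhibition at any dose or no dose response curve.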
Experiment: parental HEK293 potassium flux blockers – cell-based, FluxOR thallium flux, concentration-response, set 2, counter-screen for KCNK9 inhibitor project, SAR follow-up (AID 540324)
Conditions: FluxOR fluorescence ratio; series mostly up to 30 µM; flux ratio, lower = inhibition: at the top concentration
Summary of the method: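 test system = parental HEK293 cells lacking KCNK9 expression | doses = Ten-concentration dilution series per compound | incubation = dye loading 90 min at room temperature in dark, compound exposure 20 min | measured by = fluorescence of thallium-sensitive FluxOR dye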

Row | SMILES | flux ratio, lower = inhibition | outcome
1 | Cc1cccc(C(=O)Nc2cccc(NC(=O)c3ccccc3C(F)(F)F)c2)c1 | 0.183 | 
2 | CCOc1ccc(NC(=O)c2cccc(NC(=O)C3CCCC3)c2)cc1 | 0.2 | 
3 | CCOc1ccccc1NC(=O)c1cccc(NC(=O)c2cccc(C)c2)c1 | 0.153 | 
4 | CC(c1ccccc1)n1c(-c2ccco2)n[nH]c1=S (stereo not given) | 0.248 | 
5 | O=C(Nc1ccccc1Cl)c1cccc(NC(=O)C2CCCC2)c1 | 0.14 | 
6 | Cc1cccc(C(=O)Nc2cccc(NC(=O)C3CCCCC3)c2)c1 | 0.17 | 
7 | O=C(Nc1cccc(NC(=O)c2cccc(C(F)(F)F)c2)c1)c1ccccc1 | 0.193 | 
8 | CC(C1CC2CCC1C2)n1c(-c2ccccc2)n[nH]c1=S (stereo not given) | 0.379 | 
9 | Cc1ccc(-c2n[nH]c(=S)n2C(C)C2CC3CCC2C3)cc1 (stereo not given) | 0.453 | 
10 | CC(C1CC2CCC1C2)n1c(-c2ccoc2)n[nH]c1=S (stereo not given) | 0.153 | 
11 | S=c1[nH]nc(-c2ccco2)n1CC1CCCCC1 | 0.161 | 
12 | O=C(Nc1cccc(NC(=O)C2CCCCC2)c1)c1ccccc1 | 0.154 | 
13 | CC(C1CC2CCC1C2)n1c(-c2ccco2)n[nH]c1=S (stereo not given) | 0.27 | 
14 | Cc1cccc(C(=O)Nc2cccc(NC(=O)c3cccs3)c2)c1 | 0.158 | 
15 | COc1ccccc1NC(=O)c1cccc(NC(=O)c2ccccc2OC)c1 | 0.177 | 
16 | O=C(Nc1cccc(NC(=O)c2ccncc2)c1)c1ccccc1 | 0.192 | 
17 | CCOc1ccccc1NC(=O)c1cccc(NC(=O)c2cccc(Cl)c2)c1 | 0.159 | 
18 | CCOc1ccccc1NC(=O)c1cccc(NC(=O)C(C)(C)C)c1 | 0.172 | 

Row | SMILES | flux ratio, lower = inhibition | outcome
19 | CCOc1cccc(NC(=O)c2cccc(NC(=O)C3CCCC3)c2)c1 | 0.139 | 
20 | COc1ccccc1C(=O)Nc1cccc(NC(=O)c2ccccc2C)c1 | 0.148 | 
21 | CC(C1CC2CCC1C2)n1c(C2CCOC2)n[nH]c1=S (stereo not given) | 0.185 | 
22 | CCOc1ccccc1NC(=O)c1cccc(C(=O)NC2CCCC2)c1 | 0.197 | 
23 | Cc1cccc(C(=O)Nc2cccc(NC(=O)c3cccc(C)c3)c2)c1 | 0.152 | 
24 | COc1ccccc1C(=O)Nc1cccc(NC(=O)c2ccccc2C(C)C)c1 | 0.159 | 
25 | COc1ccc(C(=O)Nc2cccc(NC(=O)c3ccccc3)c2)cc1 | 0.191 | 
26 | COc1ccccc1C(=O)Nc1cccc(NC(=O)c2ccccc2OC)c1 | 0.297 | 
27 | Cc1cccc(C(=O)Nc2cccc(NC(=O)c3ccccc3C)c2)c1 | 0.158 | 
28 | COc1cccc(C(=O)Nc2cccc(NC(=O)c3ccccc3)c2)c1 | 0.175 | 
29 | CCOc1ccccc1NC(=O)c1cccc(NC(=O)c2ccccc2Cl)c1 | 0.121 | 
30 | O=C(Nc1cccc(NC(=O)c2ccc(C(F)(F)F)cc2)c1)c1ccccc1 |  | inactive
31 | Cc1cccc(S(=O)(=O)Nc2cccc(NC(=O)c3ccccc3)c2)c1 | 0.165 | 
32 | COc1ccccc1C(=O)Nc1cccc(NC(=O)c2cccc(C)c2)c1 | 0.169 | 
33 | COc1ccc(C(=O)Nc2cccc(NC(=O)c3cccc(C)c3)c2)cc1 | 0.18 | 
34 | CCOc1ccccc1C(=O)Nc1cccc(NC(=O)c2ccccc2C(F)(F)F)c1 | 0.166 | 
35 | CCOc1ccccc1NC(=O)c1cccc(NC(=O)C2CC2)c1 | 0.168 | 
